Reference: ChEMBL document CHEMBL1141338, “Cytotoxic sesquiterpene lactones from Pseudoelephantopus spicatus” (J Nat Prod, 2007)
Values after ≈ are worked out from the molar mass of the structure shown.

Assays:
HepG2 = experiment: Cytotoxicity against human HepG2 cells; assay type: functional, cell-based
Method in brief: (§1)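 Panel lines are HepG2 hepatocellular carcinoma, MDA-MB-231 breast carcinoma and A-549 lung carcinoma (human); cytotoxicity evaluated alongside Hep3B and MCF-7 in the same screen.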

MDA-MB-231 = experiment: Cytotoxicity against human MDA-MB-231 cell; assay type: functional, cell-based; method in brief: as §1
A549 = experiment: Cytotoxicity against human A549 cells; assay type: functional, cell-based; method in brief: as §1
[1] = Cytotoxicity against human Hep3B cells; assay type: functional, cell-based, Hep 3B2
Method in brief: (§2)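 Human Hep3B hepatocellular carcinoma and MCF-7 breast carcinoma lines; cytotoxicity reported as IC50 in µg/mL; doxorubicin included as positive control.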

MCF7 = experiment: Cytotoxicity against human MCF7 cells; assay type: functional, cell-based; method in brief: as §2

Row | Structure (SMILES) | IC50 (HepG2) | IC50 (MDA-MB-231) | IC50 (A549) | IC50 [1] | IC50 (MCF7)
1 | CC(=O)OCC1=C2/C(=C\[C@@]3(C)CC[C@](O)(O3)[C@@](C)(O)C[C@@H]2O)OC1=O [PITOCARPHIN D] | > 5 µg/mL | > 5 µg/mL | > 5 µg/mL | – | –
2 | C=C1CC[C@@H]2[C@H](OC(=O)[C@H]2C)[C@H]2[C@H](C)OC(=O)C[C@@H]12 [SPICATOLIDE H] | > 5 µg/mL | > 5 µg/mL | > 5 µg/mL | – | –
3 | COCC1=C2[C@@H](OC(C)=O)C[C@@]3(C)O[C@@]2(OC1=O)[C@H](O)[C@@]1(C)CC[C@]3(O)O1 [SPICATOLIDE G] | > 5 µg/mL | > 5 µg/mL | > 5 µg/mL | 6.1 µg/mL (≈ 15.9 µM) | 4.8 µg/mL (≈ 12.5 µM)
4 | COCC1=C2[C@@H](O)C[C@@]3(C)O[C@]2(C[C@](C)(O)CCC3=O)OC1=O [SPICATOLIDE F] | > 5 µg/mL | > 5 µg/mL | > 5 µg/mL | 3.2 µg/mL (≈ 9.81 µM) | 2.4 µg/mL (≈ 7.35 µM)
5 | COCC1=C2/C(=C\[C@@]3(C)CC[C@](O)(O3)[C@@](C)(O)C[C@@H]2O)OC1=O [SPICATOLIDES D] | > 5 µg/mL | > 5 µg/mL | > 5 µg/mL | 4.8 µg/mL (≈ 14.7 µM) | 5.1 µg/mL (≈ 15.6 µM)
6 | COCC1=C2/C(=C\[C@@]3(C)CC[C@](O)(O3)[C@@](C)(O)C[C@@H]2OC(C)=O)OC1=O | > 5 µg/mL | > 5 µg/mL | > 5 µg/mL | – | –
7 | CC(=O)OCC1=C2[C@@H](OC(C)=O)C[C@@]3(C)O[C@]2(C[C@](C)(O)CCC3=O)OC1=O [SPICATOLIDE A] | > 5 µg/mL | > 5 µg/mL | > 5 µg/mL | – | –
8 | C/C=C(\C)C(=O)O[C@H]1C[C@](C)(O)[C@]2(O)CC[C@](C)(/C=C3/OC(=O)C(COC)=C31)O2 [SPICATOLIDE E] | > 5 µg/mL | > 5 µg/mL | > 5 µg/mL | – | –
9 | COCC1=C2[C@@H](OC(C)=O)C[C@@](C)(OC(C)=O)[C@@]3(O)CC[C@@](C)(O)[C@H](OC(C)=O)[C@@]23OC1=O | > 5 µg/mL | > 5 µg/mL | > 5 µg/mL | – | –
10 | COc1cccc2c1C(=O)c1c(O)c3c(c(O)c1C2=O)C[C@@](O)(C(=O)CO)C[C@@H]3O[C@H]1C[C@H](N)[C@H](O)[C@H](C)O1 [DOXORUBICIN] | – | – | – | 0.06 µg/mL (≈ 0.11 µM) | –
